Results as given in ChEMBL document CHEMBL2321744 (J Med Chem, 2013).
Activity calls are given as the source filed them. The calls are words filed in the database; no cut-off is given here.

Experiments:
[1] = biological target: T1, Phospholipase D2 (Homo sapiens, UniProt O14939); test: Inhibition of GFP-tagged PLD2 in human HEK293 cells assessed as deuterated 1-butanol incorporation pretreated for 5 mins prior to substrate addition measured after 30 mins by mass spectrometry
[2] = biological target: T2, Phospholipase D1 (Homo sapiens, UniProt Q13393); test: Inhibition of PLD1 in human Calu-1 cells assessed as deuterated 1-butanol incorporation pretreated for 5 mins prior to substrate addition measured after 30 mins by mass spectrometry
T2 sequence (Q13393 whole entry): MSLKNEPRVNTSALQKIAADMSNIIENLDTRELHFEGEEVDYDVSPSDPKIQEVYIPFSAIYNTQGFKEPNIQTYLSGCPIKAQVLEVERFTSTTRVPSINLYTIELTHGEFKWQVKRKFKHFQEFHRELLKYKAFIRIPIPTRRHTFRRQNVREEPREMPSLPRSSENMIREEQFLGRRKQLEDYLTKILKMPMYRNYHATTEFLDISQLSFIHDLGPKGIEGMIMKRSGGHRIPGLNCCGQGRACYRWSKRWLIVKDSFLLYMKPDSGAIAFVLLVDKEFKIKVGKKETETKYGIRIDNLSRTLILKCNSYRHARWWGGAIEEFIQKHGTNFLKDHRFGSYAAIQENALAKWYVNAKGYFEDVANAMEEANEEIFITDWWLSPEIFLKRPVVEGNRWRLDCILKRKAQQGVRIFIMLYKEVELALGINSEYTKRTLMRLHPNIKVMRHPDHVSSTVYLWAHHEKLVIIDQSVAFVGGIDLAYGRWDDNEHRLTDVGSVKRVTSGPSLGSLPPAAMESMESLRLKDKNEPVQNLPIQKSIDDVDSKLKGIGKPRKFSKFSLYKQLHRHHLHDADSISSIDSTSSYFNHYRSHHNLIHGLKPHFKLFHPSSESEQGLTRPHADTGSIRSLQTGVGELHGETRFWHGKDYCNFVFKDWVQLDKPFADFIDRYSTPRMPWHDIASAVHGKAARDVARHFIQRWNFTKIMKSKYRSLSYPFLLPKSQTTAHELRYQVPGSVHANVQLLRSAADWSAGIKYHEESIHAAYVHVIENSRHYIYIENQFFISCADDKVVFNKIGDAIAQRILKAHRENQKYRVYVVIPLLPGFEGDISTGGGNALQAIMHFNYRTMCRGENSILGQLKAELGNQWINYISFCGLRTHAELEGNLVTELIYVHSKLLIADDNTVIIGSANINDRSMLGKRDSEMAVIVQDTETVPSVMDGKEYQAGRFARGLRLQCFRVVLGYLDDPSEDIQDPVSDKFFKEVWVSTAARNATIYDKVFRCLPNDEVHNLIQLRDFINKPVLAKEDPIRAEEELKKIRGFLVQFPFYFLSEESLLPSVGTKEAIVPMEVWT

[3] = Solubility of the compound in PBS buffer; type: physicochemical
[4] = biological target: T1, Phospholipase D2; conditions: U-87MG ATCC
[5] = Stability of the compound in PBS buffer up to 48 hrs; type: physicochemical
[6] = in vivo; conditions: black6 (printed 'balck6'), mouse, lung, ip, 10 mg/kg
[7] = in vivo; conditions: black6 (printed 'balck6'), mouse, brain, ip, 10 mg/kg
[8] = Cytotoxicity against human U87MG cells assessed as cell viability up to 10 uM by WST-1 assay in presence of 10% FBS relative to control; type: cell-based; conditions: u-87mg atcc
Summary of the method: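 U87-MG cells in 10% FBS were exposed to compound at concentrations up to 10 μM. Viability was compared with DMSO vehicle.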

[9] = biological target: hERG (KCNH2) (Homo sapiens, UniProt Q12809); test: Inhibition of human ERG at 10 uM by radioligand binding assay
[10] = system: U-87 MG; test: Increase in caspase 3/7 activation in human U87MG cells after 6 to 72 hrs under serum free conditions; type: functional, cell-based; conditions: U-87MG ATCC

T1 sequence (O14939 whole entry): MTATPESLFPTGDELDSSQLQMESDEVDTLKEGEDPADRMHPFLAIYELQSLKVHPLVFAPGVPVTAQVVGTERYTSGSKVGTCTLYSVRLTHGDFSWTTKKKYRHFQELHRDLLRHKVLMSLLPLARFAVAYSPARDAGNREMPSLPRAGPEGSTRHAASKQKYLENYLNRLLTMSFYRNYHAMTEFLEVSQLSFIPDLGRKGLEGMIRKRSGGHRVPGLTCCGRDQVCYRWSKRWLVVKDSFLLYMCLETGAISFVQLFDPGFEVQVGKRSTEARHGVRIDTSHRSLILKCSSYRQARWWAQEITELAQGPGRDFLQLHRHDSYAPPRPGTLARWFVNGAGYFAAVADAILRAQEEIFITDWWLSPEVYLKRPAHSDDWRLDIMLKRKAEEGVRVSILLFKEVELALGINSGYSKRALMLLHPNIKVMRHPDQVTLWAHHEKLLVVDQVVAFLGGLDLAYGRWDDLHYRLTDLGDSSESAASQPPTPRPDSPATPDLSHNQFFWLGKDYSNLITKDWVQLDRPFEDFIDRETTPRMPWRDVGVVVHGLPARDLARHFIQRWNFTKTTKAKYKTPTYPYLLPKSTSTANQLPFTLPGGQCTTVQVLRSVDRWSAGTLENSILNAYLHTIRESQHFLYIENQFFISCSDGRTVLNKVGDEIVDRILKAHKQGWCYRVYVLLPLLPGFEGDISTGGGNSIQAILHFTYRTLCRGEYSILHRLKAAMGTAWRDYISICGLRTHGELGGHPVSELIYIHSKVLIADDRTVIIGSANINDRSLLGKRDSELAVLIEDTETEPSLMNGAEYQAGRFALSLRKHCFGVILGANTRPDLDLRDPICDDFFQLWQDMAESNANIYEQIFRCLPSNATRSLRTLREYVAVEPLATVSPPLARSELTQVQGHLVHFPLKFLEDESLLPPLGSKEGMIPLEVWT
Chain of hERG (KCNH2) (Q12809 whole entry): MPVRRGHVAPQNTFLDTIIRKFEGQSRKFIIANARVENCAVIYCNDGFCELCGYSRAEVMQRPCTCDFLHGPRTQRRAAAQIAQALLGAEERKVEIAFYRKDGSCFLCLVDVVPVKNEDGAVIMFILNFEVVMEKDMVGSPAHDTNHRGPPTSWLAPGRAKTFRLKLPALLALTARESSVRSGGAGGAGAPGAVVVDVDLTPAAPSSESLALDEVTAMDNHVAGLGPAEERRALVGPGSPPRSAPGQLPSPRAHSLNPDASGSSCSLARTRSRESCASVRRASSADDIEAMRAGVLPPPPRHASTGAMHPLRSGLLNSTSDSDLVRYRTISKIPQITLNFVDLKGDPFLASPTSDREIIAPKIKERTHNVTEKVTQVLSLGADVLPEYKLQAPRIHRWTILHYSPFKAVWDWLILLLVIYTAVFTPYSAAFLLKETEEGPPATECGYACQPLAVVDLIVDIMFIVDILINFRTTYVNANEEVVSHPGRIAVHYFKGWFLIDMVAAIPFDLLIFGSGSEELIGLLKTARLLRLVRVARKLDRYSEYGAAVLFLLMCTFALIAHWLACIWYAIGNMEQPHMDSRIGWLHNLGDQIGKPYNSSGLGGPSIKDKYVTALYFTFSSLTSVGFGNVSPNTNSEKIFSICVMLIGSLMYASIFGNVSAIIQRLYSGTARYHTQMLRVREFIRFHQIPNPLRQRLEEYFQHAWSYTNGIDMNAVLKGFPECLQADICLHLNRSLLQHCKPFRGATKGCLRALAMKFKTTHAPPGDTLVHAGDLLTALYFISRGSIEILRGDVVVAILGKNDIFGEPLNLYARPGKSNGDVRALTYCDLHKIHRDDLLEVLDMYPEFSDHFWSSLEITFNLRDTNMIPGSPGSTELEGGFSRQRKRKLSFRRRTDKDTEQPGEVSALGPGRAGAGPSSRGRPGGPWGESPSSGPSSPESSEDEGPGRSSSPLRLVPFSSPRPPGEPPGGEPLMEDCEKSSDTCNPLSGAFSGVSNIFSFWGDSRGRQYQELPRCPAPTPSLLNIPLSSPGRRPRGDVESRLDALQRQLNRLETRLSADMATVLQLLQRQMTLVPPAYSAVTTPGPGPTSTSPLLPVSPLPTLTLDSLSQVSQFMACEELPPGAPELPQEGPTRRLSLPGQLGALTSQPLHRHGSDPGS

Work on `C[C@H](CN1CCC2(CC1)C(=O)NCN2c1cccc(F)c1)NC(=O)c1ccc(Br)cc1` yielded an IC50 [1] of 800 nM.
With `O=C(NCCN1CCC2(CC1)C(=O)NCN2c1cccc(F)c1)c1ccc(F)cc1` the IC50 [1] was 350 nM.
`C[C@H](CN1CCC2(CC1)C(=O)NCN2c1cccc(F)c1)NC(=O)c1ccc(F)c(F)c1` showed an IC50 [1] of 3450 nM and an IC50 [2] of 1400 nM.
For `C[C@H](CN1CCC2(CC1)C(=O)NCN2c1cccc(F)c1)NC(=O)c1ccc(F)cc1`, the IC50 [1] was 1060 nM and the IC50 [2] was 760 nM.
`C[C@@H](CN1CCC2(CC1)C(=O)NCN2c1cccc(F)c1)NC(=O)c1ccc(F)cc1` gave an IC50 [1] of 35 nM and an IC50 [2] of 20 nM.
`C[C@@H](CN1CCC2(CC1)C(=O)NCN2c1cccc(F)c1)NC(=O)c1ccc(F)c(F)c1` gave an IC50 [1] of 120 nM and an IC50 [2] of 86 nM.
In the case of `O=C(NCCN1CCC2(CC1)C(=O)NCN2c1cccc(F)c1)c1ccc(F)c(F)c1`, the solubility [3] is reported as “soluble”, the inhibition [4] is reported as “Dose-dependent effect” and the Stability [5] is reported as “Stable”. For the same compound, the AUC at 6 h [6] was 4.61 µM·h, the AUC at 6 h [7] was 0.08 µM·h and the Activity [8] was “Non-toxic”.
`O=C(NCCN1CCC2(CC1)C(=O)NCN2c1cccc(F)c1)c1ccc(Br)cc1` showed an IC50 [1] of 200 nM and an IC50 [2] of 1540 nM.
With `Cc1cccc(N2CNC(=O)C23CCN(C[C@H](C)NC(=O)c2ccc(Br)cc2)CC3)c1` the inhibition at 10 µM [9] was greater than 50%, the solubility [3] was “soluble” and the Activity [10] was “Active”. The Stability [5] was “Stable” and the Activity [8] was “Non-toxic”.
